Active and inactive are the calls of the source. The calls are words filed in the database; no cut-off is given here.
Experiments:
[1] = target: Free fatty acid receptor 1 (Homo sapiens, UniProt O14842); experiment: Agonist activity at human FFA1 expressed in CHO cells assessed as increase in intracellular Ca2+ flux by Fluo-4 dye based FLIPR assay; format: functional, cell-based
Method in brief: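 Stable human FFA1 CHO cells were seeded at 15 K cells/well and held 16 h at 37 °C in 5% CO2, then washed with HBSS. Ca2+ flux was read after graded compound addition. Response was scaled between vehicle and 10 µM γ-linolenic acid. EC50 is the mean of three independent determinations.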

[2] = Lipophilicity, log D of the compound at 100 uM at pH 7.4 after 24 hrs by HPLC method; format: physicochemical; conditions: buffer
Method in brief: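 Shake-flask method: 10 mM DMSO stock was added to equal volumes of 0.01 M phosphate buffer pH 7.4 and 1-octanol, giving 100 µM final. Vials were shaken 24 h at 700 rpm, then left 1 h to separate. The octanol phase was diluted ×10 and both phases were run on HPLC. Injections were in duplicate; three independent experiments were run.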

Mus musculus [3] = experiment: Antidiabetic activity in ICR mouse assessed as reduction in blood glucose AUC (0 to 120 mins) at 40 mg/kg, po dosed 30 minutes prior to glucose challenge by OGTT relative to control; format: functional; parameters: scale not given: the % may be the effect or the level left
Method in brief: (§1)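 Fasting male ICR mice (10 weeks, 18-22 g) got a single oral dose in 0.5% carboxymethyl cellulose. Oral glucose (30% solution, 3 g/kg) followed 30 min later. Blood glucose was sampled at -30, 0, 15, 30, 60 and 120 min.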

[4] = AUC (0 to 24 hrs) in fasted Sprague-Dawley rat at 3 mg/kg, po administered as single dose by LC-PDA-MS/MS analysis; format: ADME, organism-based; parameters: dose 3 mg/kg, time < 24 hr, route oral; conditions: in vivo
Method in brief: (§2)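 Male SD rats (8 weeks, 180-200 g) were fasted 12 h and dosed once orally at 3 mg/kg, suspended in 0.5% methylcellulose, n = 4 per group. Tail-vein blood was drawn at 5, 15, 30 and 45 min and at 1, 2, 4, 6, 8, 12, 18 and 24 h. Plasma was stored at -20 °C. Methanol precipitation with internal standard preceded LC-PDA-MS/MS. Values are mean ± SD.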

[5] = Cmax in fasted Sprague-Dawley rat at 3 mg/kg, po administered as single dose by LC-PDA-MS/MS analysis; format: ADME, organism-based; parameters: dose 3 mg/kg, route oral; conditions: in vivo; method in brief: as §2
[6] = Plasma clearance in fasted Sprague-Dawley rat at 3 mg/kg, po administered as single dose measured up to 24 hrs by LC-PDA-MS/MS analysis; format: ADME, organism-based; method in brief: as §2
[7] = Half life in fasted Sprague-Dawley rat at 3 mg/kg, po administered as single dose by LC-PDA-MS/MS analysis; format: ADME, organism-based; conditions: in vivo; method in brief: as §2
Mus musculus [8] = experiment: Antidiabetic activity in ICR mouse assessed as reduction in blood glucose AUC (0 to 120 mins) at 20 mg/kg, po dosed 30 minutes prior to glucose challenge by OGTT relative to control; format: functional; parameters: scale not given: the % may be the effect or the level left; method in brief: as §1

Chain of Free fatty acid receptor 1 (O14842 whole entry): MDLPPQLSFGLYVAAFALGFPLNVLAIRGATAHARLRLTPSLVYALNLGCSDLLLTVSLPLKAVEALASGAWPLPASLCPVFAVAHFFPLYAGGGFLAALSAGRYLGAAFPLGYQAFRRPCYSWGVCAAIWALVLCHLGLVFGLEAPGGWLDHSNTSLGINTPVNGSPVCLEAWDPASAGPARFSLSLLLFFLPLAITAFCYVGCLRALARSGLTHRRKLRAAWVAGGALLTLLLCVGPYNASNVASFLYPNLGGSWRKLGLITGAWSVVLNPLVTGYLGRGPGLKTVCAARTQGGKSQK

| Structure (SMILES) | EC50 [1] [nM] | logD at 24 h, 100 µM [2] | Activity (Mus musculus [3]) | further results |
| --- | --- | --- | --- | --- |
| Cc1nn(C)c(C)c1-c1cccc(COc2ccc3c(c2)OCC3CC(=O)O)c1 (stereo unspecified) | 104 | – | – | – |
| Cc1cc(OCCCS(C)(=O)=O)cc(C)c1-c1cccc(COc2ccc3c(c2)OC[C@H]3CC(=O)O)c1 | – | – | – | Activity (Mus musculus [8]): 37.5%; AUC(0-t) at 24 h [4]: 79.5 µg·h/mL; Cmax [5]: 6460 ng/mL; CL/F [6]: 0.618 mL/min/kg; half-life [7]: 4.29 h |
| Cc1ccc(-c2c(C)noc2C)cc1COc1ccc2c(c1)OCC2CC(=O)O (stereo unspecified) | 53.7 | 2.07 | – | – |
| Cc1noc(C)c1-c1cccc(COc2ccc(CCC(=O)O)cc2)c1 | – | – | – | Activity (Mus musculus [3]; tested as the 2H-labelled form): Active |
| Cc1ccc(C)n1-c1cccc(COc2ccc3c(c2)OCC3CC(=O)O)c1 (stereo unspecified) | 53.6 | 3.95 | – | – |
| Cc1ccsc1-c1cccc(COc2ccc3c(c2)OCC3CC(=O)O)c1 (stereo unspecified) | 157 | – | – | – |

Continued by falling EC50 [1], values first:

| EC50 [1] [nM] | logD at 24 h, 100 µM [2] | Structure (SMILES) | Activity (Mus musculus [3]) | further results |
| --- | --- | --- | --- | --- |
| 45.7 | – | [2H]C([2H])(Cc1ccc(OCc2cccc(-c3c(C)noc3C)c2)cc1F)C(=O)O | – | – |
| 39.7 | 2.13 | Cc1noc(C)c1-c1ccc(Cl)c(COc2ccc3c(c2)OCC3CC(=O)O)c1 (stereo unspecified) | Active | – |
| 38.4 | 1.83 | [2H]C([2H])(Cc1ccc(OCc2cccc(-c3c(C)noc3C)c2)cc1)C(=O)O | – | – |
| 27.5 | 1.57 | Cc1noc(C)c1-c1cccc(COc2ccc3c(c2)OCC3CC(=O)O)c1 (stereo unspecified) | Active | – |
| 18.6 | 1.96 | Cc1noc(C)c1-c1cc(COc2ccc3c(c2)OCC3CC(=O)O)ccc1Cl (stereo unspecified) | Active | – |
| 7.9 | 1.93 | Cc1noc(C)c1-c1cc(COc2ccc3c(c2)OC[C@H]3CC(=O)O)ccc1Cl | 26.2% | AUC(0-t) at 24 h [4]: 142 µg·h/mL; Cmax [5]: 14100 ng/mL; CL/F [6]: 0.308 mL/min/kg; half-life [7]: 4.65 h |

Reference: ChEMBL document CHEMBL4219056 (Bioorg Med Chem, 2018)
